ChEMBL document CHEMBL2021766, “Antiplasmodial activity of novel keto-enamine chalcone-chloroquine based hybrid pharmacophores” (Bioorg Med Chem, 2012)
Converted amounts (≈) assume the structure as drawn.

Legend:
[1] = system: Plasmodium falciparum; assay: Antimalarial activity against chloroquine-sensitive ring stage Plasmodium falciparum 3D7 after 72 hrs by SYBR Green-I assay; format: functional, organism-based; details: 3D7, 72 h
How it was run: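 Asynchronous P. falciparum 3D7 culture (over 80% ring stages), 1.0% parasitized cell suspension at 0.8% parasitaemia, incubated with twofold serial dilutions at 37 °C, 5% CO2/air, 72 h. Lysis buffer with 1× SYBR Green-I added, 1 h at 37 °C. Fluorescence read at 485/530 nm excitation/emission. IC50 from triplicate experiments.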

[2] = system: Plasmodium yoelii; assay: Inhibition of beta-hematin formation in Plasmodium yoelii infected Swiss mouse plasma using hemin as substrate after 16 hrs by spectrophotometry; format: functional
How it was run: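 Plasma taken by cardiac puncture into 2.0% citrate from male Swiss mice (15–20 g) infected with 1 × 10^5 P. yoelii RBCs, at about 50% parasitemia. Mix: 100 mM sodium acetate pH 5.1, 50 µL plasma, 100 µM hemin, compound, in triplicate, 37 °C for 16 h with shaking. Pellet washed in Tris–HCl pH 7.4 with 2.5% SDS. IC50 = 50% inhibition; three experiments in triplicate.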

[3] = Selectivity index, ratio of CC50 for monkey Vero cells to IC50 for chloroquine-sensitive ring stage Plasmodium falciparum 3D7; format: functional
How it was run: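 Vero cells exposed to dilutions of test agents for 72 h; MTT read-out (modified Mosmann method); CC50 by non-linear regression. Ratio taken against the 3D7 IC50 from SYBR Green-I assay.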

[4] = system: Plasmodium yoelii; assay: Antimalarial activity against chloroquine-resistant Plasmodium yoelii N-67 infected Swiss mouse assessed as suppression of parasitemia at 100 mg/kg/day, po qd for 4 days measured on day 4; format: functional; details: N-67, 96 h
How it was run: (§1)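 Swiss mice infected with P. yoelii N-67 (1 × 10⁵ parasitized RBC, day 0). Test agents were given as aqueous suspensions with a few drops of Tween 80, orally at 100 mg/kg/day, once daily on days 0–3, to groups of five. Parasitaemia was read from thin blood smears on days 4 and 6. Percent suppression was calculated from group means versus untreated controls. Survival and cure were followed to day 30.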

[5] = system: Plasmodium yoelii; assay: Antimalarial activity against chloroquine-resistant Plasmodium yoelii N-67 infected Swiss mouse assessed as mean survival time at 100 mg/kg/day, po qd for 4 days; format: functional; how it was run: as §1
[6] = system: Plasmodium yoelii; assay: Antimalarial activity against chloroquine-resistant Plasmodium yoelii N-67 infected Swiss mouse assessed as suppression of parasitemia at 100 mg/kg/day, po qd for 4 days measured on day 6; format: functional; how it was run: as §1

Compound	IC50 [1] [µg/mL]	IC50 [2] [µg/mL]	Ratio CC50/IC50 [3]	inhibition in vivo at 100 mg/kg/day [4] [%]	MST [5] [days]	inhibition in vivo at 100 mg/kg/day [6] [%]
CC1=CC(/C=C/C(=O)c2ccc(F)cc2)=CC(=C\Nc2ccc(Nc3ccnc4cc(Cl)ccc34)cc2)/C1=O	0.16 (≈ 0.299 µM)	3.78 (≈ 7.05 µM)	407.52			
CCC(C)C1=CC(/C=C/C(=O)c2ccc(O)cc2)=CC(=C\NCCCNc2ccnc3cc(Cl)ccc23)/C1=O (stereo not drawn)	0.0424 (≈ 0.0783 µM)	2.93 (≈ 5.41 µM)	486.57			
CC1=CC(/C=C/C(=O)c2ccc(O)cc2)=CC(=C\NCCCNc2ccnc3cc(Cl)ccc23)/C1=O	0.0351 (≈ 0.0702 µM)	3.48 (≈ 6.96 µM)	505.98			
CCC(C)C1=CC(/C=C/C(=O)c2ccc(OC)cc2)=CC(=C\NCCCNc2ccnc3cc(Cl)ccc23)/C1=O (stereo not drawn)	0.0418 (≈ 0.0752 µM)	6.59 (≈ 11.9 µM)	549.12			
CCC(C)C1=CC(/C=C/C(=O)c2ccc(O)cc2)=CC(=C\NCCNc2ccnc3cc(Cl)ccc23)/C1=O (stereo not drawn)	0.022 (≈ 0.0417 µM)	2.71 (≈ 5.13 µM)	1071.27			
CC(C)(C)C1=CC(/C=C/C(=O)c2ccc(Br)cc2)=CC(=C\Nc2ccc(Nc3ccnc4cc(Cl)ccc34)cc2)/C1=O	> 0.1	13.9 (≈ 21.8 µM)				
CC1=CC(/C=C/C(=O)c2ccc(Cl)cc2)=CC(=C\NCCCNc2ccnc3cc(Cl)ccc23)/C1=O	0.0429 (≈ 0.0827 µM)	2.9 (≈ 5.59 µM)	513.99			
CC(C)(C)C1=CC(/C=C/C(=O)c2ccc(Cl)cc2)=CC(=C\Nc2ccc(Nc3ccnc4cc(Cl)ccc34)cc2)/C1=O	0.38 (≈ 0.639 µM)	7.88 (≈ 13.3 µM)	196.7			
CCC(C)C1=CC(/C=C/C(=O)c2ccco2)=CC(=C\Nc2ccc(Nc3ccnc4cc(Cl)ccc34)cc2)/C1=O (stereo not drawn)	0.08 (≈ 0.145 µM)	3.21 (≈ 5.84 µM)	678.11			
CCC(C)C1=CC(/C=C/C(=O)c2ccc(OC)cc2)=CC(=C\NCCNc2ccnc3cc(Cl)ccc23)/C1=O (stereo not drawn)	0.0183 (≈ 0.0337 µM)	12.6 (≈ 23.2 µM)	1058.05			
CC1=CC(/C=C/C(=O)c2ccc(Br)cc2)=CC(=C\NCCNc2ccnc3cc(Cl)ccc23)/C1=O	0.0188 (≈ 0.0343 µM)	7.6 (≈ 13.8 µM)	1114.59	99.7	18	80.6
CC1=CC(/C=C/C(=O)c2cccs2)=CC(=C\NCCNc2ccnc3cc(Cl)ccc23)/C1=O	0.00975 (≈ 0.0205 µM)	3.1 (≈ 6.51 µM)	1414.59	99.8	16.2	82.3
CC(C)(C)C1=CC(/C=C/C(=O)c2ccc(F)cc2)=CC(=C\NCCNc2ccnc3cc(Cl)ccc23)/C1=O	0.00719 (≈ 0.0136 µM)	13.8 (≈ 26 µM)	1499.3	99.9	18.4	97
CCC(C)C1=CC(/C=C/C(=O)c2ccc(Cl)cc2)=CC(=C\NCCCNc2ccnc3cc(Cl)ccc23)/C1=O (stereo not drawn)	0.0419 (≈ 0.0748 µM)	6.08 (≈ 10.8 µM)	491.77			
CC1=CC(/C=C/C(=O)c2ccc(Cl)cc2)=CC(=C\NCCNc2ccnc3cc(Cl)ccc23)/C1=O	0.0222 (≈ 0.044 µM)	2.99 (≈ 5.93 µM)	3755.43			
